These results are taken from ChEMBL document CHEMBL1158548, “Tetrahydrochromenoimidazoles as potassium-competitive acid blockers (P-CABs): structure-activity relationship of their antisecretory properties and their affinity toward the hERG channel” (J Med Chem, 2010).

The structures appear in SMILES notation. Calls of active or inactive are those of the source. No cut-off for these calls is given here.

Series [1] deals with Gastric gland. The series can be described thus: Inhibition of acid secretion in New Zealand White rabbit intact gastric glands assessed as [14C]dimethylaminopyridine accumulation by radioactivity. It is filed as functional, tissue-based. Particulars: Oryctolagus cuniculus. In outline: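 Gastric glands isolated intact from New Zealand rabbits; cellular activity read as reduced accumulation of the weak base 14C-dimethylaminopyridine; pIC50 given as geometric mean of 4-5 determinations.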

Series [2] is described as follows: Partition coefficient, log D by HPLC. Particulars: octanol/water. It is filed as physicochemical. In outline:
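logD by reversed-phase HPLC at 37 °C, calibrated with seven reference substances of known logD.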

Series [3] can be described thus: Inhibition of H+/K+ ATPase in hog gastric mucosa by malachite green based competitive binding assay. It is filed as tissue-based, Sus scrofa. In outline: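 Hog gastric mucosa H+/K+-ATPase, isolated enzyme; competitive binding assay run at pH 7.4; pIC50 reported as geometric mean of 4-5 measurements.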
The test system of series [4] is Rattus norvegicus. The series is described as follows: Inhibition of pentagastrin-stimulated acid secretion in intraduodenally dosed perfused Sprague-Dawley rat Ghosh Schild model. The format is functional. Particulars: intraduodenal.
In series [5] the target is hERG (KCNH2) (Homo sapiens, UniProt Q12809). The series can be described thus: Inhibition of human ERG expressed in CHO-K1 cells at 10 uM by whole-cell patch clamp technique. It is filed as cell-based. The note with it: CHO-K1 cells that express human ERG. The essentials:
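CHO-K1 cells stably transfected with hERG; whole-cell patch clamp recording of tail currents with test compound at 10 μM, three cells per compound; relative block of tail current amplitude given as arithmetic mean.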

Series [6] has as its system Rattus norvegicus. The series can be described thus: Inhibition of pentagastrin-stimulated acid secretion in Sprague-Dawley rat Ghosh Schild model at 3 umol/kg, intraduodenally. Particulars: intraduodenal. It is filed as functional.
For series [7], the system named is Canis familiaris. The series can be described thus: Inhibition of pentagastrin-stimulated acid secretion in po dosed Beagle dog fistula model assessed as elevation of intragastric pH after 2.5 hrs. The format is functional, organism-based. The note with it: Canis lupus familiaris. In outline:
(§1)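 Surgically prepared fistula dogs; pentagastrin infused subcutaneously from 1 h after start of pH-metry over 22.5 h; drug or vehicle given orally in capsules 2.5 h after start; intragastric pH recorded continuously for 24 h with combined glass electrode and ambulatory pH meter; duration of pH >5 read from curves.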

Series [8] can be described thus: Dissociation constant, pKa at pH 2.0 to 11.0 by potentiometric cosolvent titration. It is filed as physicochemical.
Series [9] in a line: Octanol/aqueous KCl distribution coefficient, log D at pH 7.4 by potentiometric titration. It is filed as physicochemical. In outline: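 Octanol/aqueous KCl distribution coefficient from potentiometric titrations across pH 2.0-11.0 at 25 °C.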
The test system of series [10] is Canis familiaris. The series is described as follows: Inhibition of pentagastrin-stimulated acid secretion in po dosed Beagle dog fistula model assessed as elevation of intragastric pH after 4 hrs. Particulars: Canis lupus familiaris. It is filed as functional, organism-based. In outline: as §1
Series [11] has as its system Canis familiaris. The series is described as follows: Inhibition of pentagastrin-stimulated acid secretion in po dosed Beagle dog fistula model assessed as elevation of intragastric pH after 8 hrs. Particulars: Canis lupus familiaris. It is filed as functional, organism-based. The essentials:
as §1

Series [12] has as its system Canis familiaris. The series can be described thus: Inhibition of pentagastrin-stimulated acid secretion in po dosed Beagle dog fistula model assessed as elevation of intragastric pH. It is filed as functional, organism-based. The note with it: Canis lupus familiaris. In outline: as §1
Series [13] relates to Canis familiaris. The series can be described thus: Inhibition of pentagastrin-stimulated acid secretion in po dosed Beagle dog fistula model assessed as elevation of intragastric pH after 2 hrs. The format is functional, organism-based. The note with it: Canis lupus familiaris. In outline: as §1
Series [14] in a line: Clearance in Sprague-Dawley rat Ghosh Schild model. It is filed as ADME, organism-based. The note with it: in vivo.
Series [15] is described as follows: Oral bioavailability in Sprague-Dawley rat Ghosh Schild model. It is filed as ADME, organism-based. The note with it: in vivo.
A short description of series [16]: Clearance in Beagle dog fistula model. The format is ADME, organism-based, Canis lupus familiaris. Particulars: in vivo.
The test system of series [17] is Canis familiaris. The series is described as follows: Inhibition of pentagastrin-stimulated acid secretion in Beagle dog fistula model assessed as elevation of intragastric pH at 9 umol/kg, po after 8 hrs. The format is functional, organism-based. Particulars: Canis lupus familiaris. The essentials: as §1
Series [18] can be described thus: Oral bioavailability in Beagle dog fistula model. It is filed as ADME, organism-based, Canis lupus familiaris. Particulars: in vivo.

hERG (KCNH2), sequence (Q12809 whole entry): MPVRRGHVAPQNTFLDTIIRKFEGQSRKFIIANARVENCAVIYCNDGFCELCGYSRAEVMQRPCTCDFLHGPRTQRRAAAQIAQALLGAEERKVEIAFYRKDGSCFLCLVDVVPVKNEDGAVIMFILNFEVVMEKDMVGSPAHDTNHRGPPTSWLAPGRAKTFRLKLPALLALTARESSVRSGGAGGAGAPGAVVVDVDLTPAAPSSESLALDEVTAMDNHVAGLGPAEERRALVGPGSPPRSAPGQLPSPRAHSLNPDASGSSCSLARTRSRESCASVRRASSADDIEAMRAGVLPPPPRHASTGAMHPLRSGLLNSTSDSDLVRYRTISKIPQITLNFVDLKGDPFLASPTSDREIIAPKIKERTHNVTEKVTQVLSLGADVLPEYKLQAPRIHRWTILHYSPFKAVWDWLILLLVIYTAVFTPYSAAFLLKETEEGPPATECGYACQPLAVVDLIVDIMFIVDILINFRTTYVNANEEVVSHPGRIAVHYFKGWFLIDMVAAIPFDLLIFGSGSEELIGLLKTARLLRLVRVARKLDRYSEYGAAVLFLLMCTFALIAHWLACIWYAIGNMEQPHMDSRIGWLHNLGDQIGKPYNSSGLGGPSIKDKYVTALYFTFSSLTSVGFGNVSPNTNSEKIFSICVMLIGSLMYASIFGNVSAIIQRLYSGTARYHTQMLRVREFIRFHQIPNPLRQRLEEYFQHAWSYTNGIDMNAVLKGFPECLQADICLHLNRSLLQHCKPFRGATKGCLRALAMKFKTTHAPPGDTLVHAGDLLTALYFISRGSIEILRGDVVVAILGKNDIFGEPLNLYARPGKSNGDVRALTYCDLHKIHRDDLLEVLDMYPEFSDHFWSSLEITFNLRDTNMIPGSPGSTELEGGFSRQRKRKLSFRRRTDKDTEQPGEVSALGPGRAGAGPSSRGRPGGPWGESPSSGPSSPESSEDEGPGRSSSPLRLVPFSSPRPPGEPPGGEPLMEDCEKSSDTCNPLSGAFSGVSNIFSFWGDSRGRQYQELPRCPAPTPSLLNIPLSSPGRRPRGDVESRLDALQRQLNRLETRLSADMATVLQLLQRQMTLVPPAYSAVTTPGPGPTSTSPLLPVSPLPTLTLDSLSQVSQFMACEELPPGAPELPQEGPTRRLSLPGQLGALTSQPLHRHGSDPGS

The term IC50 denotes the point on the concentration scale where inhibition reaches its midpoint. A word on the logD: it is lipophilicity at a set pH, counting ionised and neutral species. By pIC50 is commonly meant −log10 of the IC50, conventionally taken in molar units. For orientation: ED50 means the dose at which the effect has come halfway, by size or by number of responders. Read a low ED50 as an effect at a small dose. Usually inhibition stands for the relative decrease from the control value, in per cent. Broadly, the inhibition in vivo is how much of the control response was suppressed. A low value points to a response near the control. Regarding `Cc1ccccc1[C@@H]1CCc2c(C(=O)N3CC(C(=O)N(C)C)C3)cc3c(nc(C)n3C)c2O1`, the IC50 in series [1] was 79400 nM. This compound registered a logD in series [2] of 2.5. For the same compound, the pIC50 in series [3] came out at 4.9. The same compound yielded an ED50 in series [4] of 3 µmol/kg. For the same compound, in [5], the inhibition at 10 µM is 6%. Moreover, the inhibition in vivo at 3 µmol/kg in series [6] was found to be 36%.
In general, pKa refers to the negative logarithm of the acid dissociation constant. On to `CNC(=O)c1cc2c(nc(C)n2C)c2c1CC[C@@H](c1ccccc1C)O2`, for which the outcome in series [7] was Active. The IC50 in series [1] is 2510 nM. The pKa in [8] came out at 5.7. The same compound registered a logD in [2] of 2.7. This compound had a pIC50 in series [3] of 5.1. In series [4], this compound yielded an ED50 of 0.25 µmol/kg. Also, the inhibition at 10 µM in series [5] is 3%.
In [2], `Cc1ccccc1[C@@H]1CCc2c(C(=O)N3CCC3C(N)=O)cc3c(nc(C)n3C)c2O1` (stereo not given in full) gave a logD of 2.3. In [3], this compound showed a pIC50 of 4.6. This compound had an ED50 in series [4] of 3 µmol/kg. Besides, the inhibition at 10 µM in series [5] worked out at 7%. The compound further showed an inhibition in vivo at 3 µmol/kg in series [6] of 22%.
On to `Cc1ccccc1[C@@H]1CCc2c(C(=O)N3CC(C)(O)C3)cc3c(nc(C)n3C)c2O1`, for which the IC50 in series [1] was 79400 nM. This compound also yielded a logD in series [2] of 2.5. In series [3], this compound gave a pIC50 of 4.7. In series [4], this compound gave an ED50 of 3 µmol/kg. Moreover, the inhibition at 10 µM in series [5] was 1%. Further, in [6], the inhibition in vivo at 3 µmol/kg was 10%.
`Cc1cc(Cl)ccc1[C@@H]1CCc2c(C(=O)N(C)C)cc3c(nc(C)n3C)c2O1`: the half-inhibitory concentration (IC50) in [1] is 200 nM. Also, the logD in series [9] came out at 3.4; in series [2] it was 3.2. The result in series [10] was Active. In addition, the pKa in series [8] (read-out: pKa) was found to be 5.59. This compound yielded a pIC50 in series [3] of 6.1. For the same compound, the 50% effect level in series [4] (ED50) was put at a dose of 0.1 µmol/kg. Moreover, the inhibition at 10 µM in series [5] is -6%.
As to `CNC(=O)c1cc2c(nc(C)n2C)c2c1CC[C@@H](c1ccc(Cl)cc1C)O2`, the IC50 in series [1] is 794 nM. The logD in series [9] was 3.46; in [2], 3.1. In series [8] (read-out: pKa), the pKa stood at 5.6. The outcome in series [11] was Active. Also, the pIC50 in series [3] came out at 4.9. Besides, the ED50 in series [4] worked out at 0.15 µmol/kg. Further, the inhibition at 10 µM in series [5] is 45%.
As to `Cc1nc2c3c(c(C(=O)N(C)C)cc2n1C)CC[C@@H](c1ccc(Cl)cc1)O3`, in series [1], the IC50 was 398 nM. Further, the logD was determined as 2.92 in series [9] and 2.9 in series [2]. For the same compound, the outcome in series [12] and in [13] was Active. The pKa in series [8] (read-out: pKa) amounted to 5.59. The compound also returned a pIC50 in [3] of 5.1. Further, the 50% effect level in series [4] (ED50) was put at a dose of 0.15 µmol/kg. For the same compound, the inhibition at 10 µM in series [5] was determined as 84%.
As a reminder, the clearance is the volume of plasma or blood freed of the substance per unit of time. Read a low clearance as a low capacity for elimination. Usually bioavailability stands for the share of a dose that reaches the circulation, judged against a reference dose that is usually intravenous. Low values mean poor availability, high ones good availability. Turning to `Cc1ccccc1[C@@H]1CCc2c(C(=O)N(C)C)cc3c(nc(C)n3C)c2O1`, the IC50 in [1] was 794 nM. The clearance is 21 mL/min/kg in series [14] and 4.67 mL/min/kg in series [16]. Moreover, the bioavailability in [15] stood at 64%; in series [18] it was 72%. The pKa in [8] came to 5.68. For the same compound, the logD in series [2] was 2.8. In [3], this compound displayed a pIC50 of 5.3. The compound also came in with an ED50 in [4] of 0.23 µmol/kg. In series [17], the result was Active. The inhibition at 10 µM in series [5] is 33%.
